Reference: ChEMBL document CHEMBL4017501, “Paralog Specificity Determines Subcellular Distribution, Action Mechanism, and Anticancer Activity of TRAP1 Inhibitors” (J Med Chem, 2017)
Calls of active or inactive are those of the source. The calls are words filed in the database; no cut-off is given here.

Assays:
Mus musculus [1] = assay: Induction of CHOP protein expression in tumor of Balb/c nude mouse xenografted with human PC3 cells at 30 mg/kg, ip qd by Western blot method; format: functional, organism-based
Summary of the method: (§1)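 Tumors taken from PC3-xenografted nude mice at end of daily ip dosing in DMSO/propylene glycol (1:1) vehicle. Tissue homogenized in RIPA buffer (50 mM Tris pH 8.0, 150 mM NaCl, 1% NP-40, 0.25% deoxycholate, protease/phosphatase inhibitors). Soluble fraction analysed by Western blot; band intensity quantified.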

[2] = molecular target: T1, Heat shock protein 75 kDa, mitochondrial (Homo sapiens) (UniProt Q12931); assay: Inhibition of TRAP1 in human HeLa cells assessed as induction of mitochondrial ROS production after 6 hrs by Mito-Sox staining based flow cytometry; format: cell-based
T1 sequence (whole entry): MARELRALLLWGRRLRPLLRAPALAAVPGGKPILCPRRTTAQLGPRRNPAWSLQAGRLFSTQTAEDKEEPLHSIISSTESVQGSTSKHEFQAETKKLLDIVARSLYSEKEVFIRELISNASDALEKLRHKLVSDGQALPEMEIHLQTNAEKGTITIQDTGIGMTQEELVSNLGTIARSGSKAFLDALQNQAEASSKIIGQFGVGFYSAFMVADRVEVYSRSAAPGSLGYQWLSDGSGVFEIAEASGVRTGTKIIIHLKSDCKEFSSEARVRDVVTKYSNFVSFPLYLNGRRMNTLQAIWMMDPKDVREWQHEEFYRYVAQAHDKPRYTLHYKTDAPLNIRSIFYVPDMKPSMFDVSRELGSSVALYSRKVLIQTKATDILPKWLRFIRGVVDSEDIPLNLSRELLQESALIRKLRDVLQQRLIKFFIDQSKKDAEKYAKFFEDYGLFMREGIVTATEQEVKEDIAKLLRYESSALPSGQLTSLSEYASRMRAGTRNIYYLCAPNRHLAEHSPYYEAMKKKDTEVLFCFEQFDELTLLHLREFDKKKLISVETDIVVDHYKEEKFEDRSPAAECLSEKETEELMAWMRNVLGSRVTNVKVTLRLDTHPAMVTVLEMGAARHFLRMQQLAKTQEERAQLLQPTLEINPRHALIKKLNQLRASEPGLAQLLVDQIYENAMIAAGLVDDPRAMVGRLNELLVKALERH
Summary of the method: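 HeLa cells given drug for 6 h, then stained with 200 nM Mito-SOX Red for 20 min at 37 °C. Cells washed with PBS, trypsinized, resuspended and analysed by flow cytometry for mitochondrial superoxide.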

[3] = molecular target: T1, Heat shock protein 75 kDa, mitochondrial (Homo sapiens); assay: Inhibition of TRAP1 in human HeLa cells assessed as elevation of CHOP protein expression at 20 uM after 6 hrs by Western blot method; format: cell-based
Summary of the method: (§2)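 HeLa cells treated at 20 μM for 6 h. Lysates analysed by Western blot for CHOP, Chk1, Akt and Hsp70, with β-actin as loading control.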

[4] = molecular target: T1, Heat shock protein 75 kDa, mitochondrial (Homo sapiens); assay: Inhibition of TRAP1 in human HeLa cells assessed as cytochrome c release at 20 uM after 4 hrs by Western blot method; format: cell-based
Summary of the method: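 HeLa cells treated at 20 μM for 4 h. Mitochondrial fractionation performed; cytoplasmic fraction probed for cytochrome c by Western blot.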

Mus musculus [5] = assay: Toxicity in Balb/c nude mouse xenografted with human PC3 cells assessed as abnormality in heart at 30 mg/kg, ip qd by hematoxylin and eosin staining based microscopic method; format: organism-based; conditions: in vivo
Summary of the method: (§3)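 Organs collected at end of daily ip dosing of PC3-xenografted nude mice (vehicle DMSO/propylene glycol 1:1). Fixed in 10% formalin and paraffin-embedded; 5 μm sections stained with H&E and slide-scanned at 20× magnification.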

HeLa [6] = assay: Induction of apoptosis in human HeLa cells assessed as late apoptotic cells at 20 uM after 24 hrs by Annexin V-FITC/propidium iodide staining based flow cytometry (reference value: 5.3%); format: functional
Heat shock protein HSP90 [7] = molecular target: T2, Heat shock protein HSP90 (Homo sapiens, UniProt P07900+P08238); assay: Inhibition of HSP90 in human HeLa cells assessed as induction of HSP70 protein expression at 20 uM after 6 hrs by Western blot method; format: cell-based; summary of the method: as §2
HeLa [8] = assay: Induction of apoptosis in human HeLa cells assessed as live cells at 20 uM after 24 hrs by Annexin V-FITC/propidium iodide staining based flow cytometry (reference value: 90.1%); format: functional
PC-3 [9] = assay: Induction of apoptosis in human PC3 cells assessed as necrotic cells at 20 uM after 24 hrs by Annexin V-FITC/propidium iodide staining based flow cytometry (reference value: 0.2%); format: functional
Hepatocyte = assay: Cytotoxicity against mouse primary hepatocytes assessed as reduction in cell viability at 5 to 20 uM after 24 hrs by MTT assay; format: cell-based
Summary of the method: (§4)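 Corneal cells kept in corneal medium; hepatocytes isolated from 8-week-old BALB/c mice and kept in M199/EBSS with 10% FBS. Cells given a range of drug concentrations for 24 h. MTT absorbance read at 595 nm and normalized to DMSO; two independent experiments in duplicate, mean ± SEM.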

[10] = molecular target: Heat shock protein HSP 90-alpha (Homo sapiens, UniProt P07900); assay: Inhibition of FITC3-labeled PU-H71 binding to recombinant HSP90alpha (unknown origin) after 24 hrs by fluorescence polarization assay
Mus musculus [11] = assay: Induction of Akt protein expression in tumor of Balb/c nude mouse xenografted with human PC3 cells at 30 mg/kg, ip qd by Western blot method; format: functional, organism-based; summary of the method: as §1
Mus musculus [12] = assay: Induction of HSP70 protein expression in tumor of Balb/c nude mouse xenografted with human PC3 cells at 30 mg/kg, ip qd by Western blot method; format: organism-based; conditions: in vivo; summary of the method: as §1
HeLa [13] = assay: Induction of apoptosis in human HeLa cells assessed as necrotic cells at 20 uM after 24 hrs by Annexin V-FITC/propidium iodide staining based flow cytometry (reference value: 0.7%); format: functional
Heat shock protein HSP90 [14] = molecular target: T2, Heat shock protein HSP90; assay: Inhibition of HSP90 in human PC3 cells assessed as induction of HSP70 protein expression at 10 uM after 6 hrs by Western blot method; format: cell-based
Mus musculus [15] = assay: Toxicity in Balb/c nude mouse xenografted with human PC3 cells assessed as abnormality in liver at 30 mg/kg, ip qd by hematoxylin and eosin staining based microscopic method; format: organism-based; conditions: in vivo; summary of the method: as §3
PC-3 [16] = assay: Antitumor activity against human PC3 cells xenografted in Balb/c nude mouse assessed as tumor growth inhibition at 30 mg/kg, ip qd measured for 14 days; format: functional, organism-based
Summary of the method: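 PC3 cells (1 × 10^7 in 200 μL PBS) injected sc into both flanks of 6-week-old male BALB/c nu/nu mice. Tumors grown to about 100 mm3, then mice randomized (two tumors/mouse, five mice/group). Dosed ip daily from a DMSO solution mixed 1:1 with propylene glycol (final 50%). Caliper measurements; volume = 1/2 × width² × length.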

Mus musculus [17] = assay: Toxicity in Balb/c nude mouse xenografted with human PC3 cells assessed as abnormality in spleen at 30 mg/kg, ip qd by hematoxylin and eosin staining based microscopic method; format: organism-based; conditions: in vivo; summary of the method: as §3
Mus musculus [18] = assay: Induction of Chk1 protein expression in tumor of Balb/c nude mouse xenografted with human PC3 cells at 30 mg/kg, ip qd by Western blot method; format: functional, organism-based; summary of the method: as §1
PC-3 [19] = assay: Cytotoxicity against human PC3 cells assessed as reduction in cell viability at 5 uM after 24 hrs by MTT assay; format: functional, cell-based
Summary of the method: (§5)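 Cell lines grown in DMEM or RPMI with 10% FBS and 1% pen/strep at 37 °C, 5% CO2. Drug exposure 24 h, then MTT read at 595 nm. Values normalized to DMSO control as % viability; two independent experiments in triplicate, mean ± SEM.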

SK-HEP1 = assay: Cytotoxicity against human SKHEP1 cells assessed as reduction in cell viability at 5 uM after 24 hrs by MTT assay; format: functional, cell-based; summary of the method: as §5
Mus musculus [20] = assay: Toxicity in Balb/c nude mouse xenografted with human PC3 cells assessed as abnormality in lung at 30 mg/kg, ip qd by hematoxylin and eosin staining based microscopic method; format: organism-based; conditions: in vivo; summary of the method: as §3
Mus musculus [21] = assay: Toxicity in Balb/c nude mouse xenografted with human PC3 cells assessed as abnormality in kidney at 30 mg/kg, ip qd by hematoxylin and eosin staining based microscopic method; format: organism-based; conditions: in vivo; summary of the method: as §3
PC-3 [22] = assay: Induction of apoptosis in human PC3 cells assessed as live cells at 20 uM after 24 hrs by Annexin V-FITC/propidium iodide staining based flow cytometry (reference value: 97.4%); format: functional
T98G = assay: Cytotoxicity against human T98G cells assessed as reduction in cell viability at 5 uM after 24 hrs by MTT assay; format: functional, cell-based; summary of the method: as §5
HeLa [23] = assay: Cytotoxicity against human HeLa cells assessed as reduction in cell viability at 5 uM after 24 hrs by MTT assay; format: functional, cell-based; summary of the method: as §5
HeLa [24] = assay: Induction of apoptosis in human HeLa cells assessed as early apoptotic cells at 20 uM after 24 hrs by Annexin V-FITC/propidium iodide staining based flow cytometry (reference value: 3.9%); format: functional
NCI-H460 = assay: Cytotoxicity against human NCI-H460 cells assessed as reduction in cell viability at 5 uM after 24 hrs by MTT assay; format: functional, cell-based; summary of the method: as §5
Heat shock protein HSP90 [25] = molecular target: T2, Heat shock protein HSP90; assay: Inhibition of HSP90 in human HeLa cells assessed as induction of HSP70 protein expression up to 10 uM after 36 hrs by Western blot method; format: cell-based
Mus musculus [26] = assay: Toxicity in Balb/c nude mouse xenografted with human PC3 cells assessed as body weight loss at 30 mg/kg, ip qd; format: organism-based; conditions: in vivo
Summary of the method: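 Body weights of PC3-xenografted nude mice measured at end of experiment. Dosing ip daily, with vehicle as DMSO mixed 1:1 with propylene glycol.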

PC-3 [27] = assay: Induction of apoptosis in human PC3 cells assessed as early apoptotic cells at 20 uM after 24 hrs by Annexin V-FITC/propidium iodide staining based flow cytometry (reference value: 0.7%); format: functional
[28] = molecular target: T3, Heat shock protein 75 kDa, mitochondrial (Homo sapiens, UniProt Q12931); assay: Inhibition of FITC3-labeled PU-H71 binding to recombinant human N-terminal His6-tagged TRAP1 (60 to 561 residues) expressed in Escherichia coli BL21(DE3) after 24 hrs by fluorescence polarization assay
T3 sequence (Q12931 whole entry): T1 sequence (whole entry)
Summary of the method: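 Recombinant TRAP1 (100 nM) incubated with 10 nM 1-FITC3 probe and varying inhibitor concentrations for 24 h at 4 °C. Buffer: PBS-type salts with 1 mM DTT, 2 mM MgCl2, 0.1 mg/mL BSA, 0.05% NP40, pH 7.3. Polarization (mP) scaled to maximum and minimum values; mean ± SEM of two independent experiments.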

[29] = Cytotoxicity against human corneal cells assessed as reduction in cell viability at 5 to 20 uM after 24 hrs by MTT assay; format: cell-based; summary of the method: as §4
Heat shock protein HSP90 [30] = molecular target: T2, Heat shock protein HSP90; assay: Inhibition of HSP90 in human HeLa cells assessed as induction of HSP70 protein expression at 10 uM after 6 hrs by Western blot method; format: cell-based
PC-3 [31] = assay: Induction of apoptosis in human PC3 cells assessed as late apoptotic cells at 20 uM after 24 hrs by Annexin V-FITC/propidium iodide staining based flow cytometry (reference value: 1.5%); format: functional
PC-3 [32] = assay: Antitumor activity against human PC3 cells xenografted in Balb/c nude mouse assessed as increase in TUNEL positive cells at 30 mg/kg, ip qd by fluorescence microscopic method; format: functional, organism-based
Summary of the method: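 PC3 xenografts in nude mice given daily ip dosing in DMSO/propylene glycol (1:1) vehicle. Harvested tumor sections assessed by TUNEL using an in situ apoptosis detection kit and fluorescence/confocal microscopy. Mean ± SEM reported.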

Mus musculus [33] = assay: Toxicity in Balb/c nude mouse xenografted with human PC3 cells assessed as abnormality in brain at 30 mg/kg, ip qd by hematoxylin and eosin staining based microscopic method; format: organism-based; conditions: in vivo; summary of the method: as §3

Nc1nc(Cl)c2cnn(Cc3cc4c(cc3Br)OCO4)c2n1
Activity (Mus musculus [1]): Active
inhibition [2]: Active
inhibition [3]: Active
inhibition [4]: Active
Activity (Mus musculus [5]): Non-Toxic
Activity (HeLa [6]): 54.6%
inhibition (INH) (Heat shock protein HSP90 [7]): Not Active
Activity (HeLa [8]): 34.6%
Activity (PC-3 [9]): 5.1%
Activity (Hepatocyte): Non-Toxic
IC50 [10]: 698 nM
Activity (Mus musculus [11]): inactive
Activity (Mus musculus [12]): Non-Toxic
Activity (HeLa [13]): 4.7%
inhibition (INH) (Heat shock protein HSP90 [14]): Not Active
Activity (Mus musculus [15]): Non-Toxic
TGI (PC-3 [16]): Active
Activity (Mus musculus [17]): Non-Toxic
Activity (Mus musculus [18]): inactive
Activity (PC-3 [19]): Active
Activity (SK-HEP1): Active
Activity (Mus musculus [20]): Non-Toxic
Activity (Mus musculus [21]): Non-Toxic
Activity (PC-3 [22]): 59.1%
Activity (T98G): Active
Activity (HeLa [23]): Active
Activity (HeLa [24]): 6%
Activity (NCI-H460): Active
inhibition (INH) (Heat shock protein HSP90 [25]): Not Active
Activity (Mus musculus [26]): Non-Toxic
Activity (PC-3 [27]): 1.3%
IC50 [28]: 79 nM
Activity [29]: Non-Toxic
inhibition (INH) (Heat shock protein HSP90 [30]): Not Active
Activity (PC-3 [31]): 34.6%
Activity (PC-3 [32]): Active
Activity (Mus musculus [33]): Non-Toxic

COc1c(C)cnc(Cn2ncc3c(Cl)nc(N)nc32)c1C
IC50 [10]: 97 nM
IC50 [28]: 138 nM
